Columns and labels:
[1] = AUC(0 to infinity) in adult fasted Sprague-Dawley rat at 30 mg/kg, po administered as 125 mM aqueous Gly-Sar solution by HPLC-tandem mass spectrometry; type: ADME, organism-based; set-up: time infinity, dose 30 mg/kg, route oral; details: plasma
Summary of the method: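 Adult male Sprague-Dawley rats (243-283 g), jugular-cannulated, fasted from 6 h before dosing through the 6-h study. Given 30 mg/kg orally (free base) at 10 ml/kg, n=3/group. Blood sampled at 0.25-6 h into K2EDTA with dichlorvos esterase inhibitor. Plasma assayed by LC-MS/MS (0.1-500 μg/l). Noncompartmental analysis: linear-trapezoid AUC; infinity extrapolation via log-linear terminal λz.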

[2] = AUC(0 to infinity) in adult fed Sprague-Dawley rat at 30 mg/kg, po administered as 125 mM aqueous Gly-Sar solution by HPLC-tandem mass spectrometry; type: ADME, organism-based; set-up: time infinity, dose 30 mg/kg, route oral; details: plasma
Summary of the method: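 Sprague-Dawley males, 7-8 weeks, 243-283 g, jugular-cannulated, 3 days' recovery; fed (chow ad libitum). Single oral dose of 30 mg/kg (free base) at 10 ml/kg; 3 rats/group. Jugular blood taken at 0.25-24 h into K2EDTA with dichlorvos, kept on ice. Plasma analysed by validated LC-MS/MS (0.1-500 μg/l). Noncompartmental analysis; AUC by linear trapezoid, AUC0-∞ extrapolated using λz.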

[3] = Drug uptake in CHOK1 cells at 100 uM at 4 degC after 10 mins by HPLC coupled with radiodetection analysis; type: ADME, cell-based, Cricetulus griseus; details: chinese hamster, cho-k1, 10 min
Summary of the method: (§1)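 CHO-K1 cells held in KH buffer at pH 6. Incubated 10 min with [14C]oseltamivir at 100 μM, either with 20 mM Trp-Gly, valacyclovir or cefadroxil, or at 4°C (on ice) against 37°C. Quenched with ice-cold PBS-0.2% BSA, washed, lysed in 1% Triton X-100 at 60°C. Lysate counted by scintillation and normalised to BCA protein. Three experiments, each point in triplicate.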

[4] = Drug uptake in CHOK1 cells at 100 uM at pH 4 to 8 after 10 mins by HPLC coupled with radiodetection analysis; type: ADME, cell-based, Cricetulus griseus; details: chinese hamster, cho-k1, pH 4, 10 min
Summary of the method: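 [14C]oseltamivir at 100 μM incubated with CHO-K1 cells for 10 min at 37°C in KH buffer over pH 4-8, with pH readjusted after compound addition. Washed cells were lysed in Triton X-100, radioactivity counted and normalised to protein. Three independent experiments, each run in triplicate.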

[5] = Drug uptake in CHOK1 cells expressing human PEPT1 at 100 uM after 10 mins by HPLC coupled with radiodetection analysis in presence of PEPT1 inhibitor cefadroxil; type: ADME, cell-based, Cricetulus griseus; details: chinese hamster, cho-k1, 10 min
Summary of the method: (§2)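 CHO-PEPT1 and parental CHO-K1 cells were washed in KH/MES buffer, then incubated 10 min at 37°C, pH 6, with 100 µM [14C]oseltamivir alone or with 20 mM of the inhibitor. The pH was readjusted after additions. Uptake was quenched with ice-cold PBS-BSA and cells were washed and lysed in 1% Triton X-100. Lysate radioactivity was normalized to BCA protein. Three experiments on separate days, triplicate wells.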

[6] = Drug uptake in CHOK1 cells at 100 uM after 10 mins by HPLC coupled with radiodetection analysis in presence of PEPT1 inhibitor valacyclovir; type: ADME, cell-based, Cricetulus griseus; details: chinese hamster, cho-k1, 10 min; summary of the method: as §1
[7] = Drug uptake in CHOK1 cells at 100 uM after 10 mins by HPLC coupled with radiodetection analysis in presence of PEPT1 inhibitor cefadroxil; type: ADME, cell-based, Cricetulus griseus; details: chinese hamster, cho-k1, 10 min; summary of the method: as §1
[8] = Drug uptake in CHOK1 cells expressing human PEPT1 at 100 uM at pH 4 to 8 after 10 mins by HPLC coupled with radiodetection analysis; type: ADME, cell-based, Cricetulus griseus; details: chinese hamster, cho-k1, pH 4, 10 min
Summary of the method: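 pH series from 4 to 8: CHO-PEPT1 and CHO-K1 cells were exposed to 100 µM [14C]oseltamivir (or 2 µM [3H]Gly-Sar) in KH/MES buffer, with pH readjusted after substrate addition, for 10 min at 37°C. Then quench in ice-cold PBS-BSA, Triton X-100 lysis and scintillation counting normalized to protein. Three independent experiments.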

[9] = Drug uptake in CHOK1 cells expressing human PEPT1 at 100 uM at 4 degC after 10 mins by HPLC coupled with radiodetection analysis; type: ADME, cell-based, Cricetulus griseus; details: chinese hamster, cho-k1, 10 min
Summary of the method: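 100 µM [14C]oseltamivir was incubated with CHO-PEPT1 and CHO-K1 cells for 10 min in KH/MES buffer pH 6, on ice (4°C) or on a 37°C block. Uptake was stopped with ice-cold PBS-BSA, cells were washed and lysed in Triton X-100, and radioactivity was counted per mg protein (BCA). Three independent experiments.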

[10] = Drug uptake in CHOK1 cells expressing human PEPT1 at 100 uM after 10 mins by HPLC coupled with radiodetection analysis in presence of PEPT1 inhibitor valacyclovir; type: ADME, cell-based, Cricetulus griseus; details: chinese hamster, cho-k1, 10 min; summary of the method: as §2
[11] = Drug uptake in CHOK1 cells at 100 uM after 10 mins by HPLC coupled with radiodetection analysis in presence of PEPT1 inhibitor Trp-Gly; type: ADME, cell-based, Cricetulus griseus; details: chinese hamster, cho-k1, 10 min; summary of the method: as §1
[12] = Drug uptake in CHOK1 cells expressing human PEPT1 at 100 uM after 10 mins by HPLC coupled with radiodetection analysis in presence of PEPT1 inhibitor Trp-Gly; type: ADME, cell-based, Cricetulus griseus; details: chinese hamster, cho-k1, 10 min; summary of the method: as §2

| AUC(0-inf) [1] | AUC(0-inf) [2] | Drug uptake [3] | Drug uptake [4] | Drug uptake [5] | Drug uptake [6] | Drug uptake [7] | Drug uptake [8] | Drug uptake [9] | Drug uptake [10] | Drug uptake [11] | Drug uptake [12] | SMILES |
| --- | --- | --- | --- | --- | --- | --- | --- | --- | --- | --- | --- | --- |
| 8860 ng·h/mL | 4870 ng·h/mL |  |  |  |  |  |  |  |  |  |  | CCC(CC)O[C@@H]1C=C(C(=O)O)C[C@H](N)[C@H]1NC(C)=O [OSELTAMIVIR CARBOXYLATE] |
| 3810 ng·h/mL | 2840 ng·h/mL | Not Active | Active | Not Active | Not Active | Not Active | Active | Not Active | Not Active | Not Active | Not Active | CCOC(=O)C1=C[C@@H](OC(CC)CC)[C@H](NC(C)=O)[C@@H](N)C1 [OSELTAMIVIR] |
